Test results as given in ChEMBL document CHEMBL1123135, “Substituent effects on the bioactivation of 2-(N-hydroxyacetamido)fluorenes by N-arylhydroxamic acid N,O-acyltransferase” (J Med Chem, 1985).

How the values were obtained:
[1] = Observed log rate of methylthio adduct formation; format: ADME
Method in brief: (§1)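 Hamster liver 105000g cytosol AHAT was taken as the 35–50% ammonium sulfate fraction (2–3-fold purified). Incubation (1.0 mL, pH 6.8 sodium phosphate) held 0.8 μmol NAD⁺, 10 μmol N-acetyl-L-[¹⁴C-CH₃]methionine, 1 mg enzyme and 1 μmol hydroxamic acid, for 10 min at 37 °C in air. Ether wash and 90 °C/45 min heating were followed by benzene–alkane extraction and scintillation counting. Heat-denatured enzyme blanks were subtracted; N = 3.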

[2] = system: Hamster; assay: Rate of methylthio adduct formation catalyzed by partially purified hamster hepatic enzyme per mg protein per 10 min; format: ADME; settings: cricetinae, in vitro; method in brief: as §1

Compound	Log rate [1]	Rate [2] [nmol/mg/10 min]
CC(=O)N(O)c1ccc2c(c1)Cc1ccccc1-2	0.87	7.5
CCCCOc1ccc2c(c1)Cc1cc(N(O)C(C)=O)ccc1-2	–	0
CC(=O)c1ccc2c(c1)Cc1cc(N(O)C(C)=O)ccc1-2	1.79	61
CC(=O)N(O)c1ccc2c(c1)Cc1cc(F)ccc1-2	1.18	15.2
CC(=O)N(O)c1ccc2c(c1)Cc1cc(I)ccc1-2	0.37	2.4
CC(=O)N(O)c1ccc2c(c1)Cc1cc(Br)ccc1-2	1.02	10.5
COc1ccc2c(c1)Cc1cc(N(O)C(C)=O)ccc1-2	0.09	1.2
CC(=O)N(O)c1ccc2c(c1)Cc1cc(C#N)ccc1-2	1.4	24.9
